Test results: ChEMBL document CHEMBL4622848, “Syntheses, in vitro α-amylase and α-glucosidase dual inhibitory activities of 4-amino-1,2,4-triazole derivatives their molecular docking and kinetic studies” (Bioorg Med Chem, 2020)

Legend:
Alpha amylase = target: T1, Alpha amylase (Homo sapiens, UniProt P0DUB6); assay: Inhibition of alpha-amylase (unknown origin) using starch as substrate preincubated for 10 mins followed by substrate addition and measured after 10 mins by dinitrosalicylic acid reagent based assay
T1 sequence (P0DUB6 whole entry): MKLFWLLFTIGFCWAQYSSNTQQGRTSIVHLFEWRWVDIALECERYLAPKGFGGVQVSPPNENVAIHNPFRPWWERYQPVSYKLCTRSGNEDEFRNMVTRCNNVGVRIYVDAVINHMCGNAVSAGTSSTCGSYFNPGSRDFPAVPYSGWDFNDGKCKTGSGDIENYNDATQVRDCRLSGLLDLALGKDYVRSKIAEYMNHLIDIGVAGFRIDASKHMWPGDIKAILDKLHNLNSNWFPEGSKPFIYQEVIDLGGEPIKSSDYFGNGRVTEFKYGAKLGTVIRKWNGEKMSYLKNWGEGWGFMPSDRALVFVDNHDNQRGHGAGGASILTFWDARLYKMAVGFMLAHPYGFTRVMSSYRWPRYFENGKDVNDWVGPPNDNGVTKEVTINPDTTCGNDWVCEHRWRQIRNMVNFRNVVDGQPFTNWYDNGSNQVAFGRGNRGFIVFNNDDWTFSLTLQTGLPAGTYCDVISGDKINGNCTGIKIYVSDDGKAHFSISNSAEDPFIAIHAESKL
In short: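 Enzyme at 0.5 mg/mL in […] pH 6.9, preincubated 10 min at 25 °C with test sample (100, 200, 400, 800, 1000 µg/mL). Then 1% starch in 0.02 M sodium phosphate pH 6.9 added, 10 min at 25 °C.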

[1] = Inhibition of rat intestinal alpha-glucosidase using p-nitrophenyl-alpha-D-glucopyranoside as substrate preincubated for 5 mins followed by substrate addition and measured after 5 mins by spectrophotometric analysis
In short: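 Enzyme source: rat intestinal acetone powder in saline (100:1 w/v), sonicated and centrifuged; supernatant used. Samples (5 mg/mL in DMSO) in 100 mM phosphate buffer pH 6.8, incubated 5 min with enzyme. Then 5 mM p-nitrophenyl-α-D-glucopyranoside added, and p-nitrophenol read at 405 nm after 5 min. Blanks had buffer in place of substrate, controls had DMSO. Inhibition computed from control and sample absorbance.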

Homo sapiens [2] = species: Homo sapiens; assay: Uncompetitive inhibition of alpha-glucosidase (unknown origin) assessed as Vmax using varying levels of para-nitrophenyl-R-D-maltoside as substrate incubated for 30 mins by Lineweaver-Burk plot analysis
In short: (§1)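 Enzyme at 0.2 mg/mL per well in deionized water with PIPES pH 7.0. Inhibitor at 0.0625–0.4 mM (0.0625, 0.125, 0.3, 0.4), substrate p-nitrophenyl-R-D-maltoside at 0.1, 0.2, 0.4, 0.8 and 1.0 mM. Incubated 30 min at 25 °C with readings at 1-min intervals on a plate reader. Km and Vmax derived by enzyme-kinetic graph fitting.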

Homo sapiens [3] = species: Homo sapiens; assay: Uncompetitive inhibition of alpha-glucosidase (unknown origin) assessed as Km using varying levels of para-nitrophenyl-R-D-maltoside as substrate incubated for 30 mins by Lineweaver-Burk plot analysis; in short: as §1
[4] = tested on: C(=N/n1cnnc1)\c1cc2ccccc2[nH]1; assay: (§2) Mixed type inhibition of alpha-amylase (unknown origin) assessed as Km using varying level of para-nitrophenyl-R-D-maltoside as substrate incubated for 30 mins by Lineweaver-Burk plot analysis; conditions: Homo sapiens
In short: (§3)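 Kinetics run with inhibitor at 0.0625, 0.125, 0.3 and 0.4 mM and p-nitrophenyl-R-D-maltoside at 0.1, 0.2, 0.4, 0.8 and 1.0 mM. Enzyme at 0.2 mg/mL per well in deionized water, PIPES buffer pH 7.0, 30 min at 25 °C, absorbance on a plate reader. Vmax and Km obtained by enzyme-kinetic graph fitting.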

[5] = tested on: COc1ccc(/C=N/n2cnnc2)c(F)c1; assay: as §2; conditions: Homo sapiens; in short: as §3
Oc1ccc(/C=N/n2cnnc2)cc1 [6] = assay: as §2; conditions: Homo sapiens; in short: as §3
[7] = tested on: O=[N+]([O-])c1cc(O)cc(/C=N/n2cnnc2)c1; assay: as §2; conditions: Homo sapiens; in short: as §3
[8] = tested on: COc1cc(/C=N/n2cnnc2)cc(OC)c1Br; assay: as §2; conditions: Homo sapiens; in short: as §3
[9] = tested on: O=[N+]([O-])c1ccc(/C=N/n2cnnc2)cc1; assay: as §2; conditions: Homo sapiens; in short: as §3
[10] = tested on: Oc1ccc(/C=N/n2cnnc2)cc1Br; assay: as §2; conditions: Homo sapiens; in short: as §3
Nc1ncccc1/C=N/n1cnnc1 [11] = assay: as §2; conditions: Homo sapiens; in short: as §3
[12] = tested on: COc1cc(/C=N/n2cnnc2)ccc1F; assay: as §2; conditions: Homo sapiens; in short: as §3
[13] = tested on: Clc1ccc(/C=N/n2cnnc2)c(Cl)c1; assay: as §2; conditions: Homo sapiens; in short: as §3
[14] = tested on: C(=N/n1cnnc1)\c1cc2ccccc2[nH]1; assay: (§4) Mixed type inhibition of alpha-amylase (unknown origin) assessed as Vmax using varying levels of para-nitrophenyl-R-D-maltoside as substrate incubated for 30 mins by Lineweaver-Burk plot analysis; conditions: Homo sapiens; in short: as §3
[15] = tested on: COc1ccc(/C=N/n2cnnc2)c(F)c1; assay: as §4; conditions: Homo sapiens; in short: as §3
Oc1ccc(/C=N/n2cnnc2)cc1 [16] = assay: as §4; conditions: Homo sapiens; in short: as §3
[17] = tested on: O=[N+]([O-])c1cc(O)cc(/C=N/n2cnnc2)c1; assay: as §4; conditions: Homo sapiens; in short: as §3
[18] = tested on: COc1cc(/C=N/n2cnnc2)cc(OC)c1Br; assay: as §4; conditions: Homo sapiens; in short: as §3
[19] = tested on: O=[N+]([O-])c1ccc(/C=N/n2cnnc2)cc1; assay: as §4; conditions: Homo sapiens; in short: as §3
[20] = tested on: Oc1ccc(/C=N/n2cnnc2)cc1Br; assay: as §4; conditions: Homo sapiens; in short: as §3
Nc1ncccc1/C=N/n1cnnc1 [21] = assay: as §4; conditions: Homo sapiens; in short: as §3
[22] = tested on: COc1cc(/C=N/n2cnnc2)ccc1F; assay: as §4; conditions: Homo sapiens; in short: as §3
[23] = tested on: Clc1ccc(/C=N/n2cnnc2)c(Cl)c1; assay: as §4; conditions: Homo sapiens; in short: as §3

Row | Compound | IC50 (Alpha amylase) | IC50 [1] | other results
1 | COc1ccc(Br)c(/C=N/n2cnnc2)c1O | 5.25 µM | 5.52 µM | –
2 | Clc1ccc(/C=N/n2cnnc2)cc1 | 4.36 µM | 4.28 µM | –
3 | O=[N+]([O-])c1cccc(/C=N/n2cnnc2)c1 | 5.97 µM | 5.37 µM | –
4 | COc1ccc(/C=N/n2cnnc2)c(OC)c1 | 4.37 µM | 4.28 µM | –
5 | Oc1ccc(/C=N/n2cnnc2)cc1Br | 2.27 µM | 2.37 µM | Vmax (Homo sapiens [2]): 698 µM/min; Km (Homo sapiens [3]): 400 µM
6 | Clc1ccc(/C=N/n2cnnc2)c(Cl)c1 | 2.18 µM | 2.49 µM | Vmax (Homo sapiens [2]): 685 µM/min; Km (Homo sapiens [3]): 500 µM
7 | Alpha amylase (Homo sapiens) (from UniProt P0DUB6) | – | – | Km [4]: 1500 µM; Km [5]: 1300 µM; Km (Oc1ccc(/C=N/n2cnnc2)cc1 [6]): 1300 µM; Km [7]: 1300 µM; Km [8]: 1300 µM; Km [9]: 900 µM; Km [10]: 1200 µM; Km (Nc1ncccc1/C=N/n1cnnc1 [11]): 1000 µM; Km [12]: 1300 µM; Km [13]: 1200 µM; Vmax [14]: 256 µM/min; Vmax [15]: 238 µM/min; Vmax (Oc1ccc(/C=N/n2cnnc2)cc1 [16]): 237 µM/min; Vmax [17]: 232 µM/min; Vmax [18]: 242 µM/min; Vmax [19]: 207 µM/min; Vmax [20]: 221 µM/min; Vmax (Nc1ncccc1/C=N/n1cnnc1 [21]): 213 µM/min; Vmax [22]: 241 µM/min; Vmax [23]: 221 µM/min
8 | Cc1ccc(/C=N/n2cnnc2)c(C)c1 | 4.34 µM | 4.27 µM | –
9 | Oc1ccc(/C=N/n2cnnc2)cc1O | 5.69 µM | 5.44 µM | –
10 | COc1cccc(OC)c1/C=N/n1cnnc1 | 4.37 µM | 4.29 µM | –
11 | O=[N+]([O-])c1ccc(/C=N/n2cnnc2)cc1 | 2.36 µM | 2.47 µM | Vmax (Homo sapiens [2]): 680 µM/min; Km (Homo sapiens [3]): 500 µM
12 | CCOc1cc(/C=N/n2cnnc2)ccc1OC | 5.22 µM | 5.47 µM | –
13 | C(=N\n1cnnc1)/c1c2ccccc2cc2ccccc12 | 5.27 µM | 5.41 µM | –
14 | C(=N\n1cnnc1)/c1cc2ccc3cccc4ccc(c1)c2c34 | 6.41 µM | 6.3 µM | –
15 | Oc1ccc(/C=N/n2cnnc2)cc1 | 2.99 µM | 2.62 µM | Vmax (Homo sapiens [2]): 701 µM/min; Km (Homo sapiens [3]): 400 µM
16 | C(=N\n1cnnc1)/c1cc2ccccc2[nH]1 | 2.01 µM | 2.09 µM | Vmax (Homo sapiens [2]): 703 µM/min; Km (Homo sapiens [3]): 300 µM
17 | Oc1ccc(/C=N/n2cnnc2)c(O)c1O | 5.92 µM | 5.74 µM | –
18 | CC(C)(C)c1cc(/C=N/n2cnnc2)c(C(C)(C)C)cc1O | 6.23 µM | 6.34 µM | –

Row | Compound | IC50 (Alpha amylase) | IC50 [1] | other results
19 | COc1cc(/C=N/n2cnnc2)ccc1O | 5.94 µM | 5.3 µM | –
20 | Nc1ncccc1/C=N/n1cnnc1 | 2.28 µM | 2.44 µM | Vmax (Homo sapiens [2]): 685 µM/min; Km (Homo sapiens [3]): 500 µM
21 | COc1cc(/C=N/n2cnnc2)cc(OC)c1Br | 2.25 µM | 2.52 µM | Vmax (Homo sapiens [2]): 690 µM/min; Km (Homo sapiens [3]): 700 µM
22 | O=[N+]([O-])c1cc(O)cc(/C=N/n2cnnc2)c1 | 2.41 µM | 2.31 µM | Vmax (Homo sapiens [2]): 695 µM/min; Km (Homo sapiens [3]): 500 µM
23 | COc1ccc(/C=N/n2cnnc2)c(F)c1 | 2.9 µM | 2.33 µM | Vmax (Homo sapiens [2]): 701 µM/min; Km (Homo sapiens [3]): 500 µM
24 | COc1cc(/C=N/n2cnnc2)cc(OC)c1O | 3.31 µM | 3.27 µM | –
25 | COc1cc(/C=N/n2cnnc2)cc(OC)c1OC | 5.12 µM | 5.46 µM | –
26 | CCOc1ccc(/C=N/n2cnnc2)cc1OC | 5.24 µM | 5.36 µM | –
27 | Oc1ccc(/C=N/n2cnnc2)c(O)c1 | 5.95 µM | 5.44 µM | –
28 | Oc1ccc(O)c(/C=N/n2cnnc2)c1 | 5.27 µM | 5.37 µM | –
29 | C[C@H]1O[C@H](O[C@H]2[C@H](O)[C@@H](O)[C@@H](O[C@H]3[C@H](O)[C@@H](O)C(O)O[C@@H]3CO)O[C@@H]2CO)[C@H](O)[C@@H](O)[C@@H]1N[C@H]1C=C(CO)[C@@H](O)[C@H](O)[C@H]1O (some centres not stated) [ACARBOSE] | – | 1.99 µM | –
30 | O=[N+]([O-])c1ccc(Cl)c(/C=N/n2cnnc2)c1 | 4.46 µM | 4.37 µM | –
31 | COc1cc(/C=N/n2cnnc2)ccc1F | 2.33 µM | 2.27 µM | Vmax (Homo sapiens [2]): 697 µM/min; Km (Homo sapiens [3]): 500 µM
32 | COc1ccc(Br)cc1/C=N/n1cnnc1 | 3.3 µM | 3.46 µM | –
33 | CC(C)(C)c1ccc(/C=N/n2cnnc2)cc1 | 6.44 µM | 6.37 µM | –
34 | COc1ccc(/C=N/n2cnnc2)cc1OCc1ccccc1 | 6.23 µM | 6.54 µM | –
35 | C(=N\n1cnnc1)/c1ccc(OCc2ccccc2)cc1 | 5.04 µM | 5.44 µM | –
